Screens: PubChem BioAssay, several laboratories
RanGTP-Impb inh = disruptors of Ran-importin-beta complex formation – biochemical, FRET, CFP-Ran, YFP-importin-beta, homogeneous, primary screen. cell-free CFP-Ran/YFP-importin-beta FRET ratio. inhibition, % (no concentration beside the values). actives 1.1% (n = 300,000);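 active means more than half of the replicate wells show a fall in the fluorescence ratio signal beyond about 16%, limit read from the data, passing the limit was not always enough; inconclusive means exactly half of the replicate wells pass the set limit; inactive means fewer than half of replicates pass the limit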;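 further: 0% = DMSO wells and 100% = Ran loaded with GDP instead of GTP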
pCIP destab = p/CIP protein destabilization; Q05BA5; F442A p/CIP-EGFP cells, EGFP fluorescence, 16 h; decrease of EGFP signal, % at 10 µM; actives 0.01% (n = 290,000);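 active means EGFP signal decrease of at least 30% at 10 µM or well 3 SD below plate mean, unless failing retest; inactive means the rest, including hits failing retest or dose response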
DSG3 Ab inh = blocks pemphigus antibody binding to human desmoglein-3; DSG3-coupled beads, scFv-anti-DSG3-GFP binding, flow cytometry; active compounds read low; actives 0.48% (n = 310,000); binding (percent of control), % at 10 µM;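 active means binding more than 3 SD below its plate's average and above zero; inconclusive means below that plate limit but binding exactly zero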;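 further: hits lower antibody fragment binding to DSG3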
Runt-CBFb FRET = inhibitors of human RUNX1 Runt domain binding to CBFb; inhibition, % at 20 µM; AID 1496; Cerulean-Runt/Venus-CBFb FRET ratio 530/480, 1 h; actives 0.46% (n = 220,000); Q01196+Q13951;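 active means inhibition over about 50% at 20 µM in the single-dose screen, limit read from the data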;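 further: 0% = DMSO wells and 100% = excess unlabeled CBFb competitor control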
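Assay system: Cerulean-Runt domain fusion protein, energy donor; Signal: fluorescence energy transfer, 422 nm excitation, 530/480 nm emission; Timing: 1 h compound exposure, room temperature; Control set: unlabeled CBFb; Medium: Tris buffer pH 7.5 with salts and BSA; Compound: single test concentration of 20 µM, 1% DMSO final; Probe or stimulus: Venus-CBFb 100 nM.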
Hck-Nef inh = human Hck-Nef kinase inhibition; actives 0.68% (n = 220,000); inhibition, % at 20 µM; AID 463187; P08631; Recombinant Hck-YEEI plus Nef, Z-Lyte FRET kinase assay;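 active means Hck-Nef kinase inhibition above about 50%, limit read from the data; inactive means inhibition below that limit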;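 further: 0% = DMSO with Hck plus Nef and 100% = Hck alone without Nef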
Target sequence (P08631 whole entry, looked up): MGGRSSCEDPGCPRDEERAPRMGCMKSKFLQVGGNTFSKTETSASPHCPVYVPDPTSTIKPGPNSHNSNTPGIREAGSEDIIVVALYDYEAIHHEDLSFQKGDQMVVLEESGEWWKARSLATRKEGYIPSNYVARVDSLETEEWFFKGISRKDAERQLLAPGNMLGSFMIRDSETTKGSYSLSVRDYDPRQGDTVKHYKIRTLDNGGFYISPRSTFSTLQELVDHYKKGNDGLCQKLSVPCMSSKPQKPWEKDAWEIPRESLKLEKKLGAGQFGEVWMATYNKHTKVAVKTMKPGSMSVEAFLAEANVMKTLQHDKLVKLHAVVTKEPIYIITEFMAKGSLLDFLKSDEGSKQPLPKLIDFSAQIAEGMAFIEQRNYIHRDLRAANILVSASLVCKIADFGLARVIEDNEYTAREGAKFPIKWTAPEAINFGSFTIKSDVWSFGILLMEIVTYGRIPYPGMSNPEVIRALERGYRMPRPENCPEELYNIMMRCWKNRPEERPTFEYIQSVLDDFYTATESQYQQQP
Runt-SMMHC FRET = blocks binding of human RUNX1 Runt domain to CBFb-SMMHC. Q01196+Q13951. Cerulean-Runt/Venus-CBFb-SMMHC FRET ratio 530/480, 1 h. inhibition, % at 20 µM. actives 0.74% (n = 220,000);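 active means mean inhibition across duplicate retests at 20 µM reaching about 50%, limit read from the data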;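 further: 0% = DMSO wells and 100% = wells with excess untagged CBFb-SMMHC; inhibitors lower the FRET ratio by blocking Runt binding to CBFb-SMMHC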
Active calls of the source: *; ? = inconclusive; nt = not tested or not shown. An excerpt weighted towards active compounds, which were near 2.1% of everything screened.

SMILES	RanGTP-Impb inh	pCIP destab	DSG3 Ab inh	Runt-CBFb FRET	Hck-Nef inh	Runt-SMMHC FRET
CC(C)(C)c1ccc(C(=O)c2c[nH]c(C(=O)NCCCN3CCOCC3)c2)cc1	7	14	-3.8*	-1	1	2
COc1ccc(/C=c2\s/c(=C(/C#N)C(=O)NCc3ccco3)n(-c3ccccc3)c2=O)cc1	83*	-8	94	-154	8	-126
O=C(O)c1cc(-c2ccc(/C=N/Nc3ccc(Cl)cc3)o2)ccc1Cl	3	5	95	16	12	82*
Cc1ccc(NC(=O)CSC(C)C(=O)OCc2cc(=O)oc3cc(O)ccc23)cc1 (configuration not stated)	nt	nt	99	nt	nt	nt
N#Cc1cc2ccc(N3CCOCC3)cc2cc1C#N	35*	-6	79	3	-1	-10
CN(Cc1c(O)ccc2c1oc(=O)c1ccccc12)C1CCCCC1	-4	-3	99	-9	-5	-35
Cc1ccc2c(c1)c1ccc3c(c1n2C)C(=O)C=CC3=O	nt	-23	85	55*	13	32
CC1(C)Cc2ccccc2C(/C(=N\Nc2cccc(Cl)c2)C(N)=O)=N1	-3	11	68*	-5	26	-4
CCCc1c(C(=O)N/N=C/c2ccco2)nnn1-c1nonc1N	1	3	101	nt	nt	nt
O=C(OCC(O)CO)c1ccccc1Nc1ccnc2cc(Cl)ccc12 (configuration not stated)	nt	nt	114	nt	nt	nt
C=CCOC(=O)C(C#N)c1nc2ccccc2nc1N1CCN(c2ccccc2OC)CC1 (configuration not stated)	-2	-7	nt	0	-5	-2
Cc1cc(C(=O)OCC(=O)Nc2ccccc2C(F)(F)F)on1	nt	nt	129	nt	nt	nt
CC(C)(C)c1ccc(C(=O)Nc2cccc3c(=O)[nH][nH]c(=O)c23)cc1	39*	-6	92	4	-4	78
O=C(NC(=S)Nc1ccccc1)c1cncc(C#Cc2ccccc2)c1	1	-3	112	1	-12	2
Nc1nc(N2CCOCC2)cc(=O)[nH]1	20*	-10	104	6	1	19
S=C(NCCc1ccccc1)NC1CC1	4	-7	96	-2	4	2
CCc1c(C)c(C#N)c2nc3ccccc3n2c1NCCCN(C)C	nt	nt	100	nt	nt	nt
Cc1nn(-c2ccccc2)c2sc(C(=O)NNC(=O)COc3ccccc3)cc12	1	-3	110	121*	12	128
COc1ccc(NC(=O)CCC(=O)Nc2ccc3nc(N4CCOCC4)cc(C)c3c2)c(OC)c1	-3	-14	nt	nt	nt	nt
O=S1(=O)CCN(CCCCc2ccccc2)CC1	nt	nt	99	nt	nt	nt
O=[N+]([O-])c1ccc2c(c1)N([O-])C1(CCCCC1)[N+]2=O	nt	4	114	26	-18	73*
CC(=O)OCC(=O)NCc1ccc2c(c1)OCO2	-6	-16	124	87*	-1	68
CC(C)(C)N1CC(C(=O)Nc2ccc(C#N)cc2)CC1=O (configuration not stated)	-2	-5	97	nt	nt	nt
COc1cc2[nH]c3c(Cl)ncnc3c2cc1OC	1	3	84	-1	9	0
CNC(=O)CSc1nc2cc(S(=O)(=O)Nc3ccc(OC)cc3)ccc2o1	-3	-5	-4.7*	nt	nt	nt
O=C(CCC(=O)N1CCN(c2ccccc2F)CC1)N1CCN(c2ccccc2)CC1	-4	10	77*	nt	nt	nt
COc1ccc(CNC(=O)c2cc3c(=O)n4ccccc4nc3n(Cc3ccco3)c2=N)cc1	nt	nt	nt	nt	1	nt
O=C(NNc1cc(N2CCOCC2)nc(N2CCOCC2)n1)c1ccc(Cl)cc1Cl	76*	-6	114	4	2	-5
